Compound activity (PubChem)
NR2E3 ag-1 – activates human photoreceptor nuclear receptor NR2E3. GST-NR2E3/biotin-RetCOR TR-FRET, 1536-well. inhibition of corepressor binding, % at 4.78 µM. hit rate 0.12% among 320,000. AID 2300;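 active = percent inhibition above the cutoff of mean plus 3 SD of all tested compounds, set per screening campaign, cut at about 20% in these data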
Target sequence (Q9Y5X4 whole entry, looked up): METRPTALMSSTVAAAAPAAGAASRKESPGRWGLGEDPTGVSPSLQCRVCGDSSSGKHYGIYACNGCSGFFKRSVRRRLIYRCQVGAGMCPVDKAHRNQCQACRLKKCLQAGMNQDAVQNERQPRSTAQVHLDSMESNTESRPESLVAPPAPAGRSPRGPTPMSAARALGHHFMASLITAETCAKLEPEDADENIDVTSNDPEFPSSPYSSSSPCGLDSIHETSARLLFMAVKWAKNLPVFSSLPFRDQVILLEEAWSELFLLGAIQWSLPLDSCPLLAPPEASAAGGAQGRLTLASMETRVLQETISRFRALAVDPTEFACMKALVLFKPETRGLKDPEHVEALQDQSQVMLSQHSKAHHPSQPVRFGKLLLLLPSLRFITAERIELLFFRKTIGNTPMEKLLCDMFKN
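System: GST-tagged NR2E3 plus biotinylated RetCOR corepressor; Amount: 1.35 nM GST-tagged NR2E3 final; Dosing: single nominal compound dose of 4.8 µM; Schedule: 5 h incubation at 4 °C; Technique: TR-FRET with europium anti-GST and streptavidin-D2, 340 nm excitation; Controls: biotin wells as high control, 0.6% DMSO wells as low control.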
NR2E3 ag-2 – activates human NR2E3 receptor; CHO-S Gal4-NCOR/VP16-NR2E3 two-hybrid, luciferase; inhibition of corepressor binding, % at 3.98 µM; hit rate 0.35% among 360,000; AID 602229;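 active = inhibition above the mean of all tested compounds plus 3 SD, cut at about 70% in these data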;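 note: higher means lower luciferase signal from less NR2E3 corepressor binding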
FXN GAA850 act – activators of GAA850 frataxin (FXN) promoter; hit rate 0.56% among 360,000; AID 540364; HEK293 lucGAA850 FXN promoter luciferase reporter, 24 h; percent of 10 µM SAHA response; activation, % at 6 µM;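 active = activation above the average of all compounds screened plus 3 SD, cutoff fixed separately per campaign, cut at about 7.5% in these data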
Myeloid diff MLP – promotes myeloid progenitor differentiation. ER-HoxA9 myeloid progenitors, lysozyme-GFP differentiation, flow cytometry. calls only at 10 µM. hit rate 1% among 360,000. AID 624256;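 active = normalized GFP-positive differentiation at or above the plate's own cutoff, the solvent-only control mean plus 3 SD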;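 note: cells exposed to compound for four days before flow analysis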
T cell modulator – modulates CD8 T cell binding to vesicles; 2C CD8+ T cell-vesicle binding, flow cytometry; active compounds read low; hit rate 0.068% among 330,000; response (vesicle binding), % at 7 µM;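 active = response, share of CD8 T cells binding vesicles, and their 90th percentile fluorescence all below set limits, cut at about 80% in these data, passing the limit was not always enough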;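 note: values below 100% mean blocked vesicle binding to the CD8+ T cells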
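Read-out – percent CD8+ FL2 mean versus row control · System – murine 2C transgenic CD8+ T lymphocytes · Times – 1.5 h cell–vesicle binding at 37 °C, then 20 min icy labelling · Control set – naked vesicles low, QL9 vesicles with vehicle high · Detection – cytometric PE anti-B7-1 and Alexa647 anti-CD8 signals after 1% paraformaldehyde fixation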
Myeloid diff – myeloid differentiation induction; shares compounds with Myeloid diff MLP; ER-HoxA9 myeloid progenitors, GFP/Mac1 double-positive flow; calls only; hit rate 2% among 2,300;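 active = share of green or green-and-red cells above 9 and 9% in run 1 or 4 and 3% in run 2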
GFP autofluor – compound fluorescence in myeloid differentiation counter-screen; shares compounds with Myeloid diff MLP; ER-HoxA9 myeloid progenitors, no estrogen, GFP autofluorescence flow cytometry; vehicle wells 0%, positive control 100%; fluorescence response, % (no concentration beside the values); hit rate 7.4% among 2,300; AID 651707;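 active = over 5% cells positive for green fluorescent reporter, or over 2% positive for both it and APC stain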
Of the large screens only hits and unclear results are named; the others gave an inactive call (follow-up assays come after a bar, where shown). Only some compounds are listed: those with a hit (about 2% of all), similar ones and a draw of the others.

O=C(O)CCC(=O)Nc1ccc(Cc2ccc(NC(=O)CCC(=O)O)cc2)cc1	Myeloid diff MLP active | Myeloid diff inactive | GFP autofluor inactive
O=C1[C@H]2[C@@H](c3ccc(F)cc3)N3C(=O)N(c4cccc(Cl)c4)C(=O)[C@@]3(Cc3ccc(Cl)cc3)[C@H]2C(=O)N1C1CCCCC1	none
N#C/C(=C\c1ccc(O)cc1)C(=O)N1CCCC1	none
O=C1/C(=C\c2cc([N+](=O)[O-])ccc2O)SC(=S)N1Cc1ccc(Cl)cc1	none | Myeloid diff inactive | GFP autofluor 74
COc1ccc(C(CNC(=O)COc2cccc(C)c2)N2CCCC2)cc1 (configuration not stated)	none
CCN(CC)c1ccc(C=NNc2ccc([N+](=O)[O-])cn2)cc1	Myeloid diff MLP active (no result: NR2E3 ag-1, T cell modulator) | Myeloid diff inactive | GFP autofluor 13
COc1ccc(NC(=O)N2CCN(CCC#N)CC2)cc1	none | Myeloid diff inactive | GFP autofluor inactive
Cc1nc(OCc2ccccc2)c2ccccc2n1	none
O=c1[nH]c(=S)n2c(c1-c1ccccc1)OC(CBr)C2 (configuration not stated)	Myeloid diff MLP active (no result: NR2E3 ag-1, T cell modulator) | Myeloid diff inactive | GFP autofluor inactive
COc1ccc(C(=O)Nn2cnc3scc(-c4cccs4)c3c2=O)c(O)c1	none | Myeloid diff inactive | GFP autofluor inactive
CCN(c1ccc(OC)cc1)S(=O)(=O)c1ccc2c(c1)CC(C)N2C(=O)C1CC1 (configuration not stated)	none
CS(=O)(=O)N1CCN(c2ccc(C(=O)NC34CC5CC(CC(C5)C3)C4)cc2[N+](=O)[O-])CC1	none
Nc1nc2ccc(Cl)cc2cc1C(=O)NCCc1ccc(Cl)cc1Cl	none (no result: NR2E3 ag-1, NR2E3 ag-2, FXN GAA850 act, T cell modulator)
COc1cccc(OCCSc2nnc3sc4ccccc4n23)c1	none
COc1cc(C(=O)OCC(=O)NC2CCCCC2)cc2c1OCCO2	Myeloid diff MLP active | Myeloid diff inactive | GFP autofluor inactive
COc1cc(/C=N/NC(=O)NC23CC4CC(CC(C4)C2)C3)ccc1OCC(N)=O	none
COCCCNC(=O)c1ccc(Cn2c(=O)c3ccccc3n(Cc3ccccc3C#N)c2=O)cc1	Myeloid diff MLP active | Myeloid diff inactive | GFP autofluor inactive
Cc1ccc(C2(C)NC(=O)N(CC(=O)Nc3cc(S(=O)(=O)N4CCCCC4)ccc3OC(C)C)C2=O)cc1 (configuration not stated)	Myeloid diff MLP active | Myeloid diff inactive | GFP autofluor inactive
O=C(C(=O)N1CCC(Cc2ccccc2)CC1)c1cccc(Br)c1	none (no result: NR2E3 ag-1, NR2E3 ag-2, FXN GAA850 act, T cell modulator)
Nc1nnn(CC(=O)N/N=C/c2cccc(Cl)c2)n1	none
CC1CC(C)CN(C(=O)COC(=O)c2ccc(S(=O)(=O)N(C)c3ccccc3)cc2)C1 (configuration not stated)	none (no result: NR2E3 ag-1) | Myeloid diff inactive | GFP autofluor inactive
COc1ccc(C(=O)Oc2c(CN3CCOCC3)cc(Cl)c3cccnc23)cc1	none (no result: Myeloid diff MLP)
COc1ccc(C2=NN(C(N)=S)C(c3ccco3)C2)cc1 (configuration not stated)	Myeloid diff MLP active | Myeloid diff inactive | GFP autofluor inactive
Cc1ccc(-c2csc(NC(=O)c3c(C)noc3C)n2)cc1	Myeloid diff MLP active | Myeloid diff inactive | GFP autofluor inactive
CCN(CC)CCOc1cc2c(nn1)Oc1ccccc1N2C	none | Myeloid diff inactive | GFP autofluor inactive
N#Cc1c(N2CCN(C(=O)c3ccco3)CC2)nc(-c2ccccc2)c2c1CCCC2	none | Myeloid diff inactive | GFP autofluor inactive
COC(=O)C1=C(C(=O)OC)C(C(=O)OC)C(C(=O)OC)C(C(=O)OC)(C(=O)OC)C(C(=O)OC)=C1C(=O)OC (configuration not stated)	none (no result: NR2E3 ag-1, T cell modulator)
CC1CC(C)CN(CCCNC(=O)C2CCC(=O)N2C2CCCC2)C1 (configuration not stated)	none | Myeloid diff inactive | GFP autofluor inactive
CCN(CC)c1ncnc2c1ncn2[C@H]1CN(Cc2ccc(-c3ccccc3)cc2)C[C@@H](CO)O1	none (no result: NR2E3 ag-1, T cell modulator)
COC(=O)c1ccc(NC(=S)NCCC2=CCCCC2)cc1	none
COc1ccc(CN2CC[C@H]3C=CC[C@@H](C(=O)Nc4ccc(Cl)c(C(F)(F)F)c4)[C@H]3C2=O)cc1OC	none (no result: T cell modulator) | Myeloid diff inactive | GFP autofluor inactive
CCCCNC(=S)NNC(=O)c1csc(C)c1	none | Myeloid diff inactive | GFP autofluor inactive
